Measurements published in publication PMC7312786 (Biochemistry, 2018).
Several values for one entry are separate records, joined by “and”; a condition that tells them apart may be missing. Equal entries are not always repeated.

How the values were obtained:
hpol η [1] = target: T1, hpol η (Homo sapiens, UniProt Q9Y253); assay: Fluorescence-based DNA polymerase activity assay, hpol η; type: biochemical; details: 20 μM PNR-7-02; mean (±SD), three experiments
T1 sequence (Q9Y253 1-437): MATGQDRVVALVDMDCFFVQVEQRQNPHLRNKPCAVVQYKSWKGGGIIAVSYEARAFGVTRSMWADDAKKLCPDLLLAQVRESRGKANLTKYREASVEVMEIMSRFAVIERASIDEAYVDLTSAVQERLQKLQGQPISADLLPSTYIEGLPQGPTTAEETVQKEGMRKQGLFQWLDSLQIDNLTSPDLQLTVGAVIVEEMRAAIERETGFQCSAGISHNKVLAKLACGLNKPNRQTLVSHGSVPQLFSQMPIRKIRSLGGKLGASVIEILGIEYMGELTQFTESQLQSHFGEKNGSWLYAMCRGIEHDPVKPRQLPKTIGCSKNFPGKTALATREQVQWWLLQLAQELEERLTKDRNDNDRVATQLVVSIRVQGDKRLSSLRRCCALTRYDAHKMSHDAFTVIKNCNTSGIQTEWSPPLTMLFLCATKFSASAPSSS

[2] = tested on: γH2AX in hpol η-proficient HAP-1 cells; assay: γH2AX immunoblotting, hpol η-proficient HAP-1 cells; type: cell-based, human; details: PNR-7-02 alone
Summary of the method: (§1)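 HAP-1 cells treated with DMSO or 0.5 μM CDDP combined with 0.1 or 1 μM test compound. Pellets lysed at 4 °C in HEPES pH 7.5/Triton X-100 buffer with phosphatase and protease inhibitors. 30–40 μg protein run on 4–20% SDS-PAGE, transferred to nitrocellulose. Probed with anti-γH2AX (S139) 1:1500 and HRP anti-rabbit 1:4000; β-actin loading control; chemiluminescence. Bands normalized to β-actin, relative to DMSO; three biological replicates; t test.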

[3] = target: T2, hpol η binding to primer–template DNA (Homo sapiens, UniProt Q9Y253); assay: Fluorescence anisotropy DNA binding assay; details: 1–12 μM inhibitor, also above the IC50
T2 sequence (Q9Y253 1-437): T1 sequence (Q9Y253 1-437)

hpol η [4] = target: T1, hpol η; assay: HPG labeling / MS protein footprinting of hpol η; type: binding; details: 20 and 100 μM PNR-7-02
Summary of the method: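 Protein footprinting: hpol η (10 μM) preincubated 10 min at 37 °C with 20 μM (1:2) or 100 μM (1:10) test compound in 50 mM HEPES pH 7.8, 10 mM MgCl₂, 10% DMSO. Then 500 μM HPG for 60 min at 37 °C in the dark; quenched with 200 mM arginine. SDS-PAGE, then MS. Modified arginine taken as fraction of total per residue, normalized to the HPG-alone sample.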

TbPol I = TbPol I (Mycobacterium tuberculosis, UniProt P9WNU5); assay: Fluorescence-based pol activity assay, Tb Pol I; type: biochemical; details: 20 μM PNR-7-02; mean (±SD)
[5] = tested on: HAP-1 cells (hpol η-proficient, parental); assay: Cell viability; type: cell-based, human; details: for Combination index (CI) with CDDP: Chou–Talalay
Summary of the method: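 HAP-1 parental or CRISPR hpol η-null cells in IMDM with 10% FBS and 1% antibiotic/antimycotic, passage 8–10, seeded 5000 cells/well. Next day: CDDP 0–100 μM alone or with 0.1 or 1 μM test compound, 48 h. Cells washed twice in DPBS, then 2 μM Calcein-AM for 30 min at 25 °C; fluorescence ex 490/em 520 nm. Viability as % of untreated. […] Combination index by Chou–Talalay.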

[6] = tested on: γH2AX in hpol η-deficient HAP-1 cells; assay: γH2AX immunoblotting, hpol η-deficient HAP-1 cells; type: cell-based, human
Summary of the method: as §1

hpol η [7] = target: T1, hpol η; assay: Gel-based pol extension assay, hpol η; type: biochemical; details: read-out: IC50, hpol η, gel-based assay; best-fit value (95% confidence interval), three experiments
hpol ε = target: T3, hpol ε (Homo sapiens, UniProt Q07864, D275A/E277A); assay: Fluorescence-based pol activity assay, hpol ε; type: biochemical
T3 sequence (Q07864 1-1189 D275A/E277A limits assumed): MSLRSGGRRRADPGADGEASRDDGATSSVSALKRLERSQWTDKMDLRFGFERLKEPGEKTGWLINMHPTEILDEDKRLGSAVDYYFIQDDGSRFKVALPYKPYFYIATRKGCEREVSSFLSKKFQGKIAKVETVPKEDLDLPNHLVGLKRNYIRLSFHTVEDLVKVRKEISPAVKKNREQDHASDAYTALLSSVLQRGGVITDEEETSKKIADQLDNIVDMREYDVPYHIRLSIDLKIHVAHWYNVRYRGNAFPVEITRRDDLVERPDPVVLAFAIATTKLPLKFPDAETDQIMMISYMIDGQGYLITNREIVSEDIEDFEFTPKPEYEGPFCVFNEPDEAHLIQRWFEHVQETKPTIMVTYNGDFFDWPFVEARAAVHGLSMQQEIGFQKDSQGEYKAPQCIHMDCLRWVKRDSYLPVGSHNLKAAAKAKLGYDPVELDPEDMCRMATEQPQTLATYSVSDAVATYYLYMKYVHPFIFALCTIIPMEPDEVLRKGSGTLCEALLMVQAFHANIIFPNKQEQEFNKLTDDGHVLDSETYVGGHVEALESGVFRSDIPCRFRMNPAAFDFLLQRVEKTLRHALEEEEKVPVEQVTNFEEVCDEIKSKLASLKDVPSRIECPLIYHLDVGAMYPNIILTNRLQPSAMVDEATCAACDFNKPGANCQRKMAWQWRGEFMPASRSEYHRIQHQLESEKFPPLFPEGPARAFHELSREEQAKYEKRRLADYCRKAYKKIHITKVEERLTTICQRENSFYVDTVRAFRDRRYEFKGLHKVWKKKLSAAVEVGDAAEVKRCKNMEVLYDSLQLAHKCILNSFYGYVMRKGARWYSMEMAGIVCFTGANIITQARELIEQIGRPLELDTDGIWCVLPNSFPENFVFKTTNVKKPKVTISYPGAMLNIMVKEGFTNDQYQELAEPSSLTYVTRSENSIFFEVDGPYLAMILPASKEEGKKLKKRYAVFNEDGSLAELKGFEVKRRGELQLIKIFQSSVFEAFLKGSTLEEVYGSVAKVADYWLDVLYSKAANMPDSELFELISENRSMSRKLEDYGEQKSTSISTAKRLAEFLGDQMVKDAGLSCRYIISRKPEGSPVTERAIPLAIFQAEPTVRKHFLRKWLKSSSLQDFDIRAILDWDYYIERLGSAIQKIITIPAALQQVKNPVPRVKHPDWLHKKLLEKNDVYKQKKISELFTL

TbPol I, sequence (P9WNU5 whole entry): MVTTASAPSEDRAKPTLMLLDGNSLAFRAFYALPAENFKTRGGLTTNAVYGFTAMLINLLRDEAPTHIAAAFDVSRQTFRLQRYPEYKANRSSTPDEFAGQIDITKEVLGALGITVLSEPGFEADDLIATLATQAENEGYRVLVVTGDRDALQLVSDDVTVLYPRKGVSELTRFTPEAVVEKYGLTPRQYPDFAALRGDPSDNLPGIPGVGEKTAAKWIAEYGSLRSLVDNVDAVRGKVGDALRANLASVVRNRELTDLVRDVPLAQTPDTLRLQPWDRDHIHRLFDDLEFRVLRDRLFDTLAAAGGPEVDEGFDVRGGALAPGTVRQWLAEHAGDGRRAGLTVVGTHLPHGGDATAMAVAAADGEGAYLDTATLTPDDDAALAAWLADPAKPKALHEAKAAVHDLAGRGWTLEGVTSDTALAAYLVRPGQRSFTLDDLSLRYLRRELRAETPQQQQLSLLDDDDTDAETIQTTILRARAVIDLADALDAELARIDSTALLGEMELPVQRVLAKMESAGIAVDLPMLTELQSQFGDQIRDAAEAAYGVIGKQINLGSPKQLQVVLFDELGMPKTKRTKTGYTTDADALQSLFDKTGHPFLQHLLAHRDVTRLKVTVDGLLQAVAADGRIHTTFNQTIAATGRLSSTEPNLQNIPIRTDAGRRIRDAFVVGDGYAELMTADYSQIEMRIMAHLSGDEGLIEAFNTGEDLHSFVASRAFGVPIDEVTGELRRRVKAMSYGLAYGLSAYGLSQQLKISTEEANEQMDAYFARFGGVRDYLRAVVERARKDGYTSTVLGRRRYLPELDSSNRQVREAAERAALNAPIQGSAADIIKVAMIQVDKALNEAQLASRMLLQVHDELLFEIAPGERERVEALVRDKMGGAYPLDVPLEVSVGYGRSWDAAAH

SMILES: O=C1NC(=S)NC(=O)C1=Cc1cn(Cc2ccc3ccccc3c2)c2ccc(Cl)cc12 [PNR-7-02, 5-((5-chloro-1-(naphthalen-2-ylmethyl)-1H-indol-3-yl)methylene)-2-thioxodihydropyrimidine-4,6-(1H,5H)-dione]
- Pol activity relative to DMSO control, hpol η (hpol η [1]): 4.4 (±3.8) % and < 5%
- μH2AX formation [2]: did not change
- Change in Kd,DNA for hpol η binding to DNA [3]: less than 20%
- HPG modification of Arg351 of hpol η (hpol η [4]): completely abrogated
- Pol activity relative to DMSO control, TbPol I (TbPol I): 93 (±2) %
- Combination index values with CDDP, hpol η-proficient cells (summary) ([5]; hpol η-proficient cells co-treated with PNR-7-02): 0.4–0.6
- Combination index (CI) with CDDP ([5]; parental HAP-1, 0.1 μM PNR-7-02): 0.47
- Combination index (CI) with CDDP ([5]; parental HAP-1, 1 μM PNR-7-02): 0.59
- Decrease of CDDP EC50 on co-treatment with PNR-7-02 ([5]; parental HAP-1, both concentrations of inhibitor (0.1 and 1 μM)): > 2 fold
- EC50 ([5]; read-out: EC50, cell viability, PNR-7-02 alone, hpol η-proficient parental HAP-1, 48 h): 4.6 µM
- μH2AX, combination treatment versus CDDP alone ([6]; CDDP + PNR-7-02): did not increase
- μH2AX formation ([6]; PNR-7-02 alone): did not change
- IC50 (hpol η [7]): 8 µM
- Pol activity relative to DMSO control, hpol ε (hpol ε; 20 μM PNR-7-02, mean (±SD)): 32 (±5) %
- Specificity for hpol η over replicative pols (hpol ε) (hpol ε; from activity at 20 μM PNR-7-02): 5–10 fold
